Experimental data: ChEMBL document CHEMBL1641579, “Synthesis and biological evaluation of 7-substituted-1-(3-bromophenylamino)isoquinoline-4-carbonitriles as inhibitors of myosin light chain kinase and epidermal growth factor receptor” (Bioorg Med Chem, 2011)

Legend:
[1] = target: Serine/threonine-protein kinase PAK 2 (Homo sapiens) (UniProt Q13177); assay: Inhibition of PAK2 assessed as residual activity at 10 uM
Method in brief: (§1)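 Panel screen by radioactive kinase assay at a single inhibitor concentration. Score is the percent activity remaining relative to DMSO controls (100%).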

[2] = target: Mitogen-activated protein kinase 1 (Homo sapiens) (UniProt P28482); assay: Inhibition of ERK2 assessed as residual activity at 10 uM
Sequence of Mitogen-activated protein kinase 1 (Homo sapiens) (P28482 whole entry): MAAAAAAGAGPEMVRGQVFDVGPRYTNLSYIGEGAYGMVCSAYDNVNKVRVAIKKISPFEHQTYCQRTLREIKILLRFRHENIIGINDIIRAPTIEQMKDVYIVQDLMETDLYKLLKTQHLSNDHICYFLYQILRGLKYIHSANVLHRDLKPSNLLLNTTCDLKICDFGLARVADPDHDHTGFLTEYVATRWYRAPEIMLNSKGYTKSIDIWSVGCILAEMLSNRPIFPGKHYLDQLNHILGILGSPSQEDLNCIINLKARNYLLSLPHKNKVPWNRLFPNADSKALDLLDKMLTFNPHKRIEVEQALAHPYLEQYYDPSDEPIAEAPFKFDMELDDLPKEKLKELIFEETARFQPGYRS
Method in brief: (§2)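 Kinase panel screen run as a radioactive activity assay at single compound concentration. Score reported as percent activity remaining relative to DMSO controls (100%).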

[3] = target: Serine/threonine-protein kinase MARK2 (Homo sapiens) (UniProt Q7KZI7); assay: Inhibition of MARK2 assessed as residual activity at 10 uM; method in brief: as §2
[4] = target: Receptor-interacting serine/threonine-protein kinase 2 (Homo sapiens) (UniProt O43353); assay: Inhibition of RIPK2 assessed as residual activity at 10 uM; method in brief: as §1
Sequence of Receptor-interacting serine/threonine-protein kinase 2 (Homo sapiens) (O43353 whole entry): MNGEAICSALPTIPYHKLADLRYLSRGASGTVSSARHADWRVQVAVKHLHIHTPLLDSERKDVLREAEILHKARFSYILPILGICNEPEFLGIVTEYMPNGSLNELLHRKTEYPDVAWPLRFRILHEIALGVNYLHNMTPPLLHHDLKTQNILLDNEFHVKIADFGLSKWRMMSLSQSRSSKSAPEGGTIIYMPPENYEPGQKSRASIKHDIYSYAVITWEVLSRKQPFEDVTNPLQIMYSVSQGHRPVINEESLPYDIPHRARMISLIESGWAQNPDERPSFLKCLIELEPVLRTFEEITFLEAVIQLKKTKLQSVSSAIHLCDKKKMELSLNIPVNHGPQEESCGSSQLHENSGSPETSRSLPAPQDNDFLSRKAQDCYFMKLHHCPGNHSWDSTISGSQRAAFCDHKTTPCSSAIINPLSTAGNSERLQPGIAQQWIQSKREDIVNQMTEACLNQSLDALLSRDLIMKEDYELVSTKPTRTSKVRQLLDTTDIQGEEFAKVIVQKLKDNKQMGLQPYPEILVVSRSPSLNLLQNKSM

[5] = target: Tyrosine-protein kinase BTK (Homo sapiens) (UniProt Q06187); assay: Inhibition of BTK assessed as residual activity at 10 uM; method in brief: as §2
Sequence of Tyrosine-protein kinase BTK (Homo sapiens) (Q06187 whole entry): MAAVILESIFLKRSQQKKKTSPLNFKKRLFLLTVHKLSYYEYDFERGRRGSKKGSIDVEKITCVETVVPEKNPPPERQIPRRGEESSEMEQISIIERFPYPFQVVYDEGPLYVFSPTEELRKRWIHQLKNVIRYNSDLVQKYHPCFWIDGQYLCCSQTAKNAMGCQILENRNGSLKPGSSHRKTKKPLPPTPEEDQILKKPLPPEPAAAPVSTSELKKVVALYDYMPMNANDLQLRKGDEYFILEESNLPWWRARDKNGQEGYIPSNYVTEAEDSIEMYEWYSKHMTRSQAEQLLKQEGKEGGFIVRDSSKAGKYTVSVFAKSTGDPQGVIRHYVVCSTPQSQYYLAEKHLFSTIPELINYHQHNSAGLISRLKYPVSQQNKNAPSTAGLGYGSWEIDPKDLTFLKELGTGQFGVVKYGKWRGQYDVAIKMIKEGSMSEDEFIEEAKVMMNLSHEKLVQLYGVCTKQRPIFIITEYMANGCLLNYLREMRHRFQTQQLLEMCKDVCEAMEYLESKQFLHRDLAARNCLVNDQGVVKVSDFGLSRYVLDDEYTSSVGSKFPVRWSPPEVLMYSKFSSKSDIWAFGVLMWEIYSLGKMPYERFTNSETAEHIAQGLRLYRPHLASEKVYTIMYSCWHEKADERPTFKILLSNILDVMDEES

[6] = target: Cyclin-dependent kinase 2/cyclin A (Homo sapiens) (UniProt P24941+P20248+P78396); assay: Inhibition of CDK2/CyclinA assessed as residual activity at 10 uM; assay type: protein-complex assay; method in brief: as §2
Sequence of Cyclin-dependent kinase 2/cyclin A (Homo sapiens) (P20248 whole entry, looked up, other chains not shown): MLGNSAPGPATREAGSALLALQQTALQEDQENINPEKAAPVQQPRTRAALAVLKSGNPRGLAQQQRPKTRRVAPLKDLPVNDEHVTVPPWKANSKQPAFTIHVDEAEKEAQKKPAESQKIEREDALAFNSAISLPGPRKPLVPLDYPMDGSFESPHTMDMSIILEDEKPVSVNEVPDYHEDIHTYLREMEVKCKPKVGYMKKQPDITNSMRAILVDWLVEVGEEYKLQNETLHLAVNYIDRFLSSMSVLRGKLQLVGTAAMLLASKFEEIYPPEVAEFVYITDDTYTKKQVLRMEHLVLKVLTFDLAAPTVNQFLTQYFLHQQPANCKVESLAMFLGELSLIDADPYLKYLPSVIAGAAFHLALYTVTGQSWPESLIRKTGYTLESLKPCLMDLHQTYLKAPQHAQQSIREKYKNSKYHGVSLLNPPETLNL
Sequence of Cyclin-dependent kinase 2/cyclin A (Homo sapiens) (P78396 whole entry, looked up, other chains not shown): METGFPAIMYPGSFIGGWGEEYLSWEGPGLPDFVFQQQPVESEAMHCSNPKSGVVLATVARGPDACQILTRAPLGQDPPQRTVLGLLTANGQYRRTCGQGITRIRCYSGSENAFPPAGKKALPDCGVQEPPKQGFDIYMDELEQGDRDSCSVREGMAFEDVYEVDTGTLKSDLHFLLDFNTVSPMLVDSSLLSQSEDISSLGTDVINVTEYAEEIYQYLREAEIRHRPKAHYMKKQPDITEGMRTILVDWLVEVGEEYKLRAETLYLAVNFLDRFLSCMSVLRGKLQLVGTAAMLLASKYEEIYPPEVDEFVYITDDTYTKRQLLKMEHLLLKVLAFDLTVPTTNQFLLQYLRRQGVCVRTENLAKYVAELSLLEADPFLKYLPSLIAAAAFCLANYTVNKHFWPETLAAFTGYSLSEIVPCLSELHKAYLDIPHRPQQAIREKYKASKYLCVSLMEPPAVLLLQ

[7] = target: Serine/threonine-protein kinase pim-3 (Homo sapiens) (UniProt Q86V86); assay: Inhibition of PIM3 assessed as residual activity at 10 uM; method in brief: as §1
[8] = target: Serine/threonine-protein kinase 26 (Homo sapiens) (UniProt Q9P289); assay: Inhibition of MST4 assessed as residual activity at 10 uM; method in brief: as §1
Sequence of Serine/threonine-protein kinase 26 (Homo sapiens) (Q9P289 2-416 limits assumed): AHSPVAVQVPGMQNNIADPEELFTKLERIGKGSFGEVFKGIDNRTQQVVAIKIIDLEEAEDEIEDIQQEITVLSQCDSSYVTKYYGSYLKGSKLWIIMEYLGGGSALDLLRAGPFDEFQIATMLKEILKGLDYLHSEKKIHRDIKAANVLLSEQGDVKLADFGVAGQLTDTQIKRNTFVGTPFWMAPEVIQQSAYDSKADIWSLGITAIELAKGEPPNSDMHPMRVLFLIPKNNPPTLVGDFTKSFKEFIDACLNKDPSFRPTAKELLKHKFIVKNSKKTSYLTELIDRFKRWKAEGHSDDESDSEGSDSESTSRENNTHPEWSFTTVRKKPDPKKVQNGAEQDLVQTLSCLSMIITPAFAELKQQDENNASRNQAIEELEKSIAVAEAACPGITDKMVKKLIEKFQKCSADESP

[9] = target: T1, Inhibitor of nuclear factor kappa-B kinase subunit beta (Homo sapiens) (UniProt O14920); assay: Inhibition of IKK-beta assessed as residual activity at 10 uM; method in brief: as §2
T1 sequence (whole entry): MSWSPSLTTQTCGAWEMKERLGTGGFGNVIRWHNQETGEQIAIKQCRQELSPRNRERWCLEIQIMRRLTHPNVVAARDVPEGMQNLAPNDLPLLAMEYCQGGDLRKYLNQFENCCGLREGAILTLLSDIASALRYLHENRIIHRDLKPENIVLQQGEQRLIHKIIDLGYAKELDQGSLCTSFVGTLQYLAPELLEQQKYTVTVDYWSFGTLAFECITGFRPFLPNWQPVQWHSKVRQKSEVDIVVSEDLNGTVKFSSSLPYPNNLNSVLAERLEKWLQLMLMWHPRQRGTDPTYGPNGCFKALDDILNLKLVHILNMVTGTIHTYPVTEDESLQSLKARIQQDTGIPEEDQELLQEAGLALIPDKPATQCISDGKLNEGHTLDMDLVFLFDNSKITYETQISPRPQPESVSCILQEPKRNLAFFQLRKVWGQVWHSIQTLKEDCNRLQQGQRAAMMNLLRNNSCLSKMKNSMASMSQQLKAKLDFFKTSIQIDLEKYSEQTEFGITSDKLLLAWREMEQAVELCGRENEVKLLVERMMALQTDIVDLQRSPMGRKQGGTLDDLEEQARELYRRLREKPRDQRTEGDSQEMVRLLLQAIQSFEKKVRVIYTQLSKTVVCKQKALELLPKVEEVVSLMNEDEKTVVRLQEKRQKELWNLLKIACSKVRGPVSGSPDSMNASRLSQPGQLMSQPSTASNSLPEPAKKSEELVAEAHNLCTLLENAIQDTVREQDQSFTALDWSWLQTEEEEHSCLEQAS

[10] = target: T2, MAP kinase-activated protein kinase 5 (Homo sapiens) (UniProt Q8IW41); assay: Inhibition of PRAK assessed as residual activity at 10 uM; method in brief: as §1
T2 sequence (whole entry): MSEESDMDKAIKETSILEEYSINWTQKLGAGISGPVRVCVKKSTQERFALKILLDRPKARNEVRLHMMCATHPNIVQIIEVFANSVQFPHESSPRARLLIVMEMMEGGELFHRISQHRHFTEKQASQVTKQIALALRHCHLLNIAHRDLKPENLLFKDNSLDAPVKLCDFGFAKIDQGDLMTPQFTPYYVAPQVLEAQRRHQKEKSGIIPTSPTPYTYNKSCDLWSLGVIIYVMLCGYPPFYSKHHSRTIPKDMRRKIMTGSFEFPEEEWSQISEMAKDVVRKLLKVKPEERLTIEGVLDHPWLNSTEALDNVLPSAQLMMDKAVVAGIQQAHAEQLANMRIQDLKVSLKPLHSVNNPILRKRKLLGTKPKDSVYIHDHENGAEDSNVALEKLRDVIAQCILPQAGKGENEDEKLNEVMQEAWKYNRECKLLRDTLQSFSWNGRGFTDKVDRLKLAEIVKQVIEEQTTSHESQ

[11] = target: Ribosomal protein S6 kinase beta-1 (Homo sapiens) (UniProt P23443); assay: Inhibition of S6K1 assessed as residual activity at 10 uM; method in brief: as §1
Sequence of Ribosomal protein S6 kinase beta-1 (Homo sapiens) (P23443 whole entry, looked up): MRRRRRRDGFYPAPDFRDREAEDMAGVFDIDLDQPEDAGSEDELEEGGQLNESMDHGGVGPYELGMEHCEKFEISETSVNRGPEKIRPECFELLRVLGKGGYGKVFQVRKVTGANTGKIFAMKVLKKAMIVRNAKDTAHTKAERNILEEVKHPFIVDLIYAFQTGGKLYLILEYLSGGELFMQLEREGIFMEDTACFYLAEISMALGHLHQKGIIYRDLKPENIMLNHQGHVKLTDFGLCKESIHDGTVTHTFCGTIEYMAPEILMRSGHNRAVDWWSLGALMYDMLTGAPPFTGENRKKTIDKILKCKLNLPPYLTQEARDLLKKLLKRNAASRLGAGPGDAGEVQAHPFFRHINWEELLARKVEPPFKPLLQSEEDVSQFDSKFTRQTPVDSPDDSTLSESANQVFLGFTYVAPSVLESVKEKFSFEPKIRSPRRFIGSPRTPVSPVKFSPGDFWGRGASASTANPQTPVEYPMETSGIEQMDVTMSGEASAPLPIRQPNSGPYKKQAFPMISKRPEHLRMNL

[12] = target: Dual specificity tyrosine-phosphorylation-regulated kinase 1A (Homo sapiens) (UniProt Q13627); assay: Inhibition of DYRK1A assessed as residual activity at 10 uM; method in brief: as §2
[13] = target: T3, Dual specificity tyrosine-phosphorylation-regulated kinase 2 (Homo sapiens) (UniProt Q92630); assay: Inhibition of DYRK2 assessed as residual activity at 10 uM; method in brief: as §2
T3 sequence (whole entry): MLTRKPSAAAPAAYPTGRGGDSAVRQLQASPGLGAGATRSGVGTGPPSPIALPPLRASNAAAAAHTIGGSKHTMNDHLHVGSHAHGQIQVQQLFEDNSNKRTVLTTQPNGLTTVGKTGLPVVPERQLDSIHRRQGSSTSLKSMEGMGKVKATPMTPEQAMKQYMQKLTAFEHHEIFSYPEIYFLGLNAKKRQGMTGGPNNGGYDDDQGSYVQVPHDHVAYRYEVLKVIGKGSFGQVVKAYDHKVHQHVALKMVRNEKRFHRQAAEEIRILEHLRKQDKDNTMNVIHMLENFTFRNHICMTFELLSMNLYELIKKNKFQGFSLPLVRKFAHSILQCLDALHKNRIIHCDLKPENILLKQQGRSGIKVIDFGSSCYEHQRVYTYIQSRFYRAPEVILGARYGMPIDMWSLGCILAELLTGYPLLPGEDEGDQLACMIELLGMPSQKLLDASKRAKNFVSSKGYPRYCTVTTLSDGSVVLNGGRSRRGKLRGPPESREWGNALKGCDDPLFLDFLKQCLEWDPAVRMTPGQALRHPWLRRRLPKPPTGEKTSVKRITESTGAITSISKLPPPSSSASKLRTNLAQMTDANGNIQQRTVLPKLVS

[14] = target: Mitogen-activated protein kinase 8 (Homo sapiens) (UniProt P45983); assay: Inhibition of JNK1 assessed as residual activity at 10 uM; method in brief: as §2
Sequence of Mitogen-activated protein kinase 8 (Homo sapiens) (P45983 whole entry): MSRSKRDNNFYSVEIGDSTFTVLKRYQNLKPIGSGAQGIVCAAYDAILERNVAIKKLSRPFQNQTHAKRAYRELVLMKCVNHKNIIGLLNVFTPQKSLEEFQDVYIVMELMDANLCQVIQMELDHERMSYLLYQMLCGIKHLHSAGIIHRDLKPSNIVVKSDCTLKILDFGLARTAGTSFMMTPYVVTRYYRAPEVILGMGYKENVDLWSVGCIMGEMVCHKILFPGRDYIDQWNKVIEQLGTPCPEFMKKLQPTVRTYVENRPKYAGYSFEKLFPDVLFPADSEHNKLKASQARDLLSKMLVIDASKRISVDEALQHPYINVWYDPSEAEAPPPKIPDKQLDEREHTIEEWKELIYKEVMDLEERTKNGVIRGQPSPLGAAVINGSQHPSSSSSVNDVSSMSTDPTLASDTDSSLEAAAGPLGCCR

Sequence of Serine/threonine-protein kinase PAK 2 (Homo sapiens) (Q13177 whole entry): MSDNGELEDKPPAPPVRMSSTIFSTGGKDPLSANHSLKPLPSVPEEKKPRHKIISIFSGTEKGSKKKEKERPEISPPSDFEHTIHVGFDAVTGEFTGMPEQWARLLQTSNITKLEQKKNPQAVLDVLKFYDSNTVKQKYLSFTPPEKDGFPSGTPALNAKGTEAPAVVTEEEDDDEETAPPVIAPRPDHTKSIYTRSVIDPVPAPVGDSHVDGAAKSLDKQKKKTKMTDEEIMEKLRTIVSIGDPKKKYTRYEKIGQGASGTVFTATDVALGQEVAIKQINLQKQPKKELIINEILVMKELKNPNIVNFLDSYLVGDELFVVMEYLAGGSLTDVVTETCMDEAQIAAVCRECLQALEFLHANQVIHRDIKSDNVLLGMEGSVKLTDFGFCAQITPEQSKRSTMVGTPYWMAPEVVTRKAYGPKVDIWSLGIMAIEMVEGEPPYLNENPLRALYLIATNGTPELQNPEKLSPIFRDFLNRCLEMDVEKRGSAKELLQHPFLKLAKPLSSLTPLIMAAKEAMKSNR

Row | Activity [1] [%] | Activity [2] [%] | Activity [3] [%] | Activity [4] [%] | Activity [5] [%] | Activity [6] [%] | Activity [7] [%] | Activity [8] [%] | Activity [9] [%] | Activity [10] [%] | Activity [11] [%] | Activity [12] [%] | Activity [13] [%] | Activity [14] [%] | Structure (SMILES)
1 | 90 | 95 | 100 | 66 | 76 | 100 | 68 | 92 | 88 | 100 | 82 | 79 | 83 | 99 | CN1CCN(CCC(=O)Nc2ccc3c(C#N)cnc(Nc4cccc(Br)c4)c3c2)CC1
2 | 81 | 81 | 90 | 79 | 52 | 97 | 59 | 81 | 79 | 88 | 71 | 60 | 68 | 91 | CN(C)C/C=C/C(=O)Nc1ccc2c(C#N)cnc(Nc3cccc(Br)c3)c2c1
3 | 80 | 100 | 100 | 82 | 72 | 100 | 46 | 99 | 84 | 100 | 84 | 75 | 70 | 97 | CN(C)CCCC(=O)Nc1ccc2c(C#N)cnc(Nc3cccc(Br)c3)c2c1
